According to ChEMBL document CHEMBL1125736, “N-[(omega-amino-1-hydroxyalkyl)phenyl]methanesulfonamide derivatives with class III antiarrhythmic activity” (1991):

Legend:
Canis familiaris [1] = assay: Conduction time for ventricular refractory period of the second premature stimulus was tested in dogs at a dose of 1.0 mg/kg through intravenous administration. (baseline value- 123+/-4); type: functional, Canis lupus familiaris, Cardiac ventricle
Canis familiaris [2] = assay: Conduction time from Q wave to T wave of lead II electrocardiogram corrected for heart rate was tested in dogs at a dose of 1.0 mg/kg through intravenous administration. (baseline value- 352+/-7); type: functional, Canis lupus familiaris
Oryctolagus cuniculus [3] = organism: Oryctolagus cuniculus; assay: Tested for effective refractory period measured at a pacing rate of 3 Hz in vitro with rabbit heart tissue preparations.; type: functional; parameters: unit: %
Summary of the method: (§1)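 Isolated rabbit heart tissues, all from one heart, each its own baseline; 2 h equilibration, perfusate changed every 15 min, basal stimulation 2 Hz between measurements. Exposed to 10^-7, 10^-6 and 10^-5 M drug, 15 min each; values reported at 10^-5 M as percent change from baseline. Drug solutions prepared daily in glass-distilled water. Force and rate recorded on polygraph.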

Canis familiaris [4] = assay: Compound was tested in vivo in dogs at a dose of 1.0 mg/kg through intravenous route and number of dogs in which ventricular fibrillation was induced was recorded.(Base line value-1)
Canis familiaris [5] = assay: Conduction time for ventricular refractory period of the first premature stimulus was tested in dogs at a dose of 1.0 mg/kg through intravenous administration. (baseline value- 137+/-4); type: functional, Canis lupus familiaris, Cardiac ventricle
Canis familiaris [6] = assay: Conduction time from the atrium to His bundle was tested in dogs at a dose of 0.1 mg/kg through intravenous administration. (baseline value- 73+/-3 ); type: functional, Canis lupus familiaris
Canis familiaris [7] = assay: Conduction time from the His bundle to the onset of ventricular depolarizations was tested in dogs at a dose of 1.0 mg/kg through intravenous administration. (baseline value- 17+/-1 ); type: functional, Canis lupus familiaris, Cardiac ventricle
Canis familiaris [8] = assay: Compound was tested in vivo in dogs at a dose of 3.0 mg/kg through intravenous route and number of dogs in which sustained ventricular arrhythmias were induced was recorded.(Base line value-1)
Canis familiaris [9] = assay: Compound was tested in vivo in dogs at a dose of 0.3 mg/kg through intravenous route and number of dogs in which ventricular fibrillation was induced was recorded.(Base line value-1)
Canis familiaris [10] = assay: Conduction time for ventricular refractory period of the second premature stimulus was tested in dogs at a dose of 3.0 mg/kg through intravenous administration. (baseline value- 123+/-4); type: functional, Canis lupus familiaris, Cardiac ventricle
Canis familiaris [11] = assay: Conduction time for ventricular refractory period of the first premature stimulus was tested in dogs at a dose of 3.0 mg/kg through intravenous administration. (baseline value- 137+/-4); type: functional, Canis lupus familiaris, Cardiac ventricle
Canis familiaris [12] = assay: Compound was tested in vivo in dogs at a dose of 0.1 mg/kg through intravenous route and number of dogs in which nonsustained ventricular arrhythmias were induced was recorded.(Base line value-2)
Canis familiaris [13] = assay: Compound was tested in vivo in dogs at a dose of 0.1 mg/kg through intravenous route and number of dogs in which ventricular fibrillation was induced was recorded.(Base line value-1)
Canis familiaris [14] = assay: Compound was tested in vivo in dogs at a dose of 0.3 mg/kg through intravenous route and number of dogs in which nonsustained ventricular arrhythmias were induced was recorded.(Base line value-2)
Oryctolagus cuniculus [15] = organism: Oryctolagus cuniculus; assay: Tested for effective refractory period measured at a pacing rate of 1 Hz in vitro with rabbit heart tissue preparations.; type: functional; summary of the method: as §1
Canis familiaris [16] = assay: Compound was tested in vivo in dogs at a dose of 1.0 mg/kg through intravenous route and number of dogs in which ventricular arrhythmias were not indicible was recorded.(Base line value-2)
Canis familiaris [17] = assay: Conduction time from the His bundle to the onset of ventricular depolarizations was tested in dogs at a dose of 3.0 mg/kg through intravenous administration. (baseline value- 17+/-1 ); type: functional, Canis lupus familiaris, Cardiac ventricle
Canis familiaris [18] = assay: Compound was tested in vivo in dogs at a dose of 1.0 mg/kg through intravenous route and number of dogs in which nonsustained ventricular arrhythmias were induced was recorded.(Base line value-2)
Canis familiaris [19] = assay: Conduction time from the His bundle to the onset of ventricular depolarizations was tested in dogs at a dose of 0.1 mg/kg through intravenous administration. (baseline value- 17+/-1 ); type: functional, Canis lupus familiaris, Cardiac ventricle
Canis familiaris [20] = assay: Compound was tested in vivo in dogs at a dose of 1.0 mg/kg through intravenous route and number of dogs in which sustained ventricular arrhythmias were induced was recorded.(Base line value-1)
Canis familiaris [21] = assay: Compound was tested in vivo in dogs at a dose of 3.0 mg/kg through intravenous route and number of dogs in which nonsustained ventricular arrhythmias were induced was recorded.(Base line value-2)
Canis familiaris [22] = assay: Conduction time from the atrium to His bundle was tested in dogs at a dose of 1.0 mg/kg through intravenous administration. (baseline value- 73+/-3 ); type: functional, Canis lupus familiaris
Canis familiaris [23] = assay: Conduction time from the atrium to His bundle was tested in dogs at a dose of 3.0 mg/kg through intravenous administration. (baseline value 73+/-3 ); type: functional, Canis lupus familiaris
Canis familiaris [24] = assay: Conduction time from Q wave to T wave of lead II electrocardiogram corrected for heart rate was tested in dogs at a dose of 0.1 mg/kg through intravenous administration. (baseline value- 352+/-7); type: functional, Canis lupus familiaris
Canis familiaris [25] = assay: Compound was tested in vivo in dogs at a dose of 0.3 mg/kg through intravenous route and number of dogs in which ventricular arrhythmias were not indicible was recorded.(Base line value-2)
Canis familiaris [26] = assay: Conduction time from Q wave to T wave of lead II electrocardiogram corrected for heart rate was tested in dogs at a dose of 0.3 mg/kg through intravenous administration. (baseline value- 352+/-7); type: functional, Canis lupus familiaris
Canis familiaris [27] = assay: Compound was tested in vivo in dogs at a dose of 3.0 mg/kg through intravenous route and number of dogs in which ventricular arrhythmias were not indicible was recorded.(Base line value-2)
Canis familiaris [28] = assay: Compound was tested in vivo in dogs at a dose of 0.1 mg/kg through intravenous route and number of dogs in which ventricular arrhythmias were not indicible was recorded.(Base line value-2)
Oryctolagus cuniculus [29] = organism: Oryctolagus cuniculus; assay: Tested for force of contraction measured in mg at a pacing rate of 2 Hz in vitro with rabbit heart tissue preparations.; type: functional; summary of the method: as §1
Canis familiaris [30] = assay: Conduction time from the atrium to His bundle was tested in dogs at a dose of 0.3 mg/kg through intravenous administration. (baseline value- 73+/-3 ); type: functional, Canis lupus familiaris
Oryctolagus cuniculus [31] = organism: Oryctolagus cuniculus; assay: Tested for conduction time measured at a pacing rate of 3 Hz in vitro with rabbit heart tissue preparations.; type: functional; summary of the method: as §1
Canis familiaris [32] = assay: Conduction time from the His bundle to the onset of ventricular depolarizations was tested in dogs at a dose of 0.3 mg/kg through intravenous administration. (baseline value- 17+/-1 ); type: functional, Canis lupus familiaris, Cardiac ventricle
Canis familiaris [33] = assay: Conduction time for ventricular refractory period of the second premature stimulus was tested in dogs at a dose of 0.3 mg/kg through intravenous administration. (baseline value- 123+/-4); type: functional, Canis lupus familiaris, Cardiac ventricle
Canis familiaris [34] = assay: Conduction time for ventricular refractory period of the first premature stimulus was tested in dogs at a dose of 0.3 mg/kg through intravenous administration. (baseline value- 137+/-4); type: functional, Canis lupus familiaris, Cardiac ventricle
Canis familiaris [35] = assay: Compound was tested in vivo in dogs at a dose of 0.3 mg/kg through intravenous route and number of dogs in which sustained ventricular arrhythmias were induced was recorded.(Base line value-1)
Canis familiaris [36] = assay: Conduction time for ventricular refractory period of the second premature stimulus was tested in dogs at a dose of 0.1 mg/kg through intravenous administration. (baseline value- 123+/-4); type: functional, Canis lupus familiaris, Cardiac ventricle
Canis familiaris [37] = assay: Conduction time from Q wave to T wave of lead II electrocardiogram corrected for heart rate was tested in dogs at a dose of 3.0 mg/kg through intravenous administration. (baseline value- 352+/-7); type: functional, Canis lupus familiaris
Canis familiaris [38] = assay: Compound was tested in vivo in dogs at a dose of 3.0 mg/kg through intravenous route and number of dogs in which ventricular fibrillation was induced was recorded.(Base line value-1)
Canis familiaris [39] = assay: Conduction time for ventricular refractory period of the first premature stimulus was tested in dogs at a dose of 0.1 mg/kg through intravenous administration. (baseline value- 137+/-4); type: functional, Canis lupus familiaris, Cardiac ventricle
Oryctolagus cuniculus [40] = organism: Oryctolagus cuniculus; assay: Tested for conduction time measured at a pacing rate of 1 Hz in vitro with rabbit heart tissue preparations.; type: functional; summary of the method: as §1
Canis familiaris [41] = assay: Compound was tested in vivo in dogs at a dose of 0.1 mg/kg through intravenous route and number of dogs in which sustained ventricular arrhythmias were induced was recorded.(Base line value-1)
Oryctolagus cuniculus [42] = organism: Oryctolagus cuniculus; assay: Tested for rate automaticity measured in beats per minute from unpaced right atria of rabbit heart.; type: functional; summary of the method: as §1

**Q.** Which results are given for CCCCN(CCCC)CCCC(O)c1ccc(NS(C)(=O)=O)cc1 (configuration not stated)?
**A.** Time (Canis familiaris [1]): 120 ms; Time (Canis familiaris [2]): 361 ms; ERP3 (Oryctolagus cuniculus [3]): 10.4; number of animals (Canis familiaris [4]): 1 animals; Time (Canis familiaris [5]): 145 ms; Time (Canis familiaris [6]): 71 ms; Time (Canis familiaris [7]): 15 ms; number of animals (Canis familiaris [8]): 2 animals; number of animals (Canis familiaris [9]): 0 animals; Time (Canis familiaris [10]): 115 ms; Time (Canis familiaris [11]): 145 ms; number of animals (Canis familiaris [12]): 2 animals; number of animals (Canis familiaris [13]): 0 animals; number of animals (Canis familiaris [14]): 4 animals; ERP1 (Oryctolagus cuniculus [15]): 9.5; number of animals (Canis familiaris [16]): 2 animals; Time (Canis familiaris [17]): 13 ms; number of animals (Canis familiaris [18]): 3 animals; Time (Canis familiaris [19]): 13 ms; number of animals (Canis familiaris [20]): 0 animals; number of animals (Canis familiaris [21]): 1 animals; Time (Canis familiaris [22]): 64 ms; Time (Canis familiaris [23]): 64 ms; Time (Canis familiaris [24]): 370 ms; number of animals (Canis familiaris [25]): 2 animals; Time (Canis familiaris [26]): 358 ms; number of animals (Canis familiaris [27]): 0 animals; number of animals (Canis familiaris [28]): 1 animals; FOC (Oryctolagus cuniculus [29]): 0; Time (Canis familiaris [30]): 66 ms; CT3 (Oryctolagus cuniculus [31]): 5.2; Time (Canis familiaris [32]): 15 ms; Time (Canis familiaris [33]): 127 ms; Time (Canis familiaris [34]): 147 ms; number of animals (Canis familiaris [35]): 0 animals; Time (Canis familiaris [36]): 128 ms; Time (Canis familiaris [37]): 367 ms; number of animals (Canis familiaris [38]): 0 animals; Time (Canis familiaris [39]): 145 ms; CT1 (Oryctolagus cuniculus [40]): -8.5; number of animals (Canis familiaris [41]): 1 animals; Rate (Oryctolagus cuniculus [42]): -20.3
